Data as given in ChEMBL document CHEMBL3232903, “New pyrazolobenzothiazine derivatives as hepatitis C virus NS5B polymerase palm site I inhibitors” (J Med Chem, 2014).

Assays:
[1] = Apparent permeability of the compound after 5 hrs by PAMPA-GI model analysis; format: physicochemical
In short: (§1)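 PAMPA, gastrointestinal model. Donor 0.5 mM, diluted from 1 mM DMSO stock in phosphate buffer pH 7.4 (0.025 M). Filter coated with 1% w/v phosphatidylcholine in dodecane; acceptor 50% DMSO in buffer. Incubated 5 or 22 h at room temperature with gentle shaking. Both sides analysed by LC-UV at 254 nm, concentration from peak area. Papp in cm/s and % membrane retention calculated by equations; three plates on different days.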

[2] = Apparent permeability of the compound after 22 hrs by PAMPA-GI model analysis; format: physicochemical; in short: as §1
[3] = Apparent permeability of the compound assessed as membrane retention after 5 hrs by PAMPA assay; format: physicochemical; in short: as §1
[4] = Apparent permeability of the compound assessed as membrane retention after 22 hrs by PAMPA assay; format: physicochemical; in short: as §1
[5] = Metabolic stability of the compound in human liver microsomes assessed as unmodified compound remaining after 60 mins; format: ADME; conditions: read-out: Stability
In short: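 Compound at 50 μM final (DMSO ≤2%) incubated 60 min at 37 °C with human liver microsomal protein (0.2 mg/mL) and an NADPH-generating system in 125 mM phosphate buffer, pH 7.4. Unmodified parent was quantified by LC–MS and reported as percentage remaining.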

[6] = Induction of phospholipidosis in human Huh-9-13 cells assessed as multilamellar bodies formation at 90 uM by monodansylcadaverine staining; format: cell-based
In short: (§2)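 Huh-9-13 cells seeded at 25.000 cells/dish in complete DMEM without G418 at 37 °C, 5% CO2. Next day, compound (90 μM) or DMSO added for 3 days. Then stained 30 min with monodansylcadaverine (50 μM; ex 340/em 530 nm), LipidTOX Red (1/1000; ex 577/em 609 nm) or Nile Red (2 μg/mL; yellow-gold at ex 552/em 636 nm). Imaged by confocal microscopy.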

[7] = Induction of steatosis in human Huh-9-13 cells assessed as intracellular accumulation of neutral lipids at 90 uM by Nile Red staining; format: cell-based; in short: as §2
[8] = Induction of steatosis in human Huh-9-13 cells assessed as increase in size of lipid droplets at 90 uM by LipidTOX red staining; format: cell-based; in short: as §2
[9] = test system: Hepatitis C virus isolate HC-J4; experiment: Inhibition of RNA-dependent RNA polymerase activity of HCV genotype 1b HC-J4 recombinant N-terminal histidine tagged C-terminal 21 aminoacids truncated NS5B polymerase at 50 uM after 1 hr by standard primer dependent elongation assay
In short: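 Recombinant NS5BCΔ21 genotype 1b in a primer-dependent elongation assay. […] IC50 is the concentration halving enzyme activity in vitro; mean ± SD of two independent experiments in duplicate.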

[10] = Inhibition of RNA-dependent RNA polymerase activity of HCV genotype 1b HC-J4 recombinant N-terminal histidine tagged C-terminal 21 aminoacids truncated NS5B polymerase after 1 hr by standard primer dependent elongation assay; set-up: species or system Hepatitis C virus isolate HC-J4
In short: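 Recombinant NS5BCΔ21 genotype 1b in a primer-dependent elongation assay. IC50 is the concentration halving enzyme activity in vitro; mean ± SD of two independent experiments in duplicate.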

Hepatitis C virus [11] = experiment: Antiviral activity against HCV genotype 1b […] replicon infected in human Huh9-13 cells assessed as decrease in replicon RNA content by RT-qPCR analysis; format: functional, cell-based, Hepacivirus hominis
In short: (§3)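 Subgenomic genotype 1b HCV replicon cells: Huh-9-13 (Huh-7 background, no luciferase reporter) and HuH6 (different adaptive mutations). EC50 from decrease in replicon RNA measured by RT-qPCR. Host-cell proliferation and metabolism checked in parallel by MTS assay.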

[12] = target: RNA-directed RNA polymerase (Hepacivirus hominis, UniProt O39930, P495L); experiment: Inhibition of RNA-dependent RNA polymerase activity of HCV genotype 1b HC-J4 recombinant N-terminal histidine tagged C-terminal 21 aminoacids truncated NS5B polymerase P495L mutant at thumb site 1 after 1 hr by standard primer dependent elongation assay; set-up: species or system Hepatitis C virus isolate HC-J4
In short: (§4)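 Recombinant NS5BCΔ21 genotype 1b mutants, M414T, M423T and P495L, each run in a primer-dependent elongation assay as for wild-type enzyme. IC50 is the mean ± SD of two independent experiments in duplicate.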

[13] = target: RNA-directed RNA polymerase (Hepacivirus hominis, UniProt O39930, M423T); experiment: Inhibition of RNA-dependent RNA polymerase activity of HCV genotype 1b HC-J4 recombinant N-terminal histidine tagged C-terminal 21 aminoacids truncated NS5B polymerase M423T mutant at thumb site 2 after 1 hr by standard primer dependent elongation assay; set-up: species or system Hepatitis C virus isolate HC-J4; in short: as §4
[14] = test system: Hepatitis C virus isolate HC-J4; experiment: Ratio of IC50 for HCV genotype 1b HC-J4 recombinant N-terminal histidine tagged C-terminal 21 aminoacids truncated NS5B polymerase M414T mutant at palm site 1 to HCV genotype 1b HC-J4 recombinant N-terminal histidine tagged C-terminal 21 aminoacids truncated wild type NS5B polymerase
In short: (§5)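 Fold change is the mutant NS5BCΔ21 IC50 (M414T, M423T or P495L) divided by the wild-type IC50. Both were measured in a primer-dependent elongation assay, from two independent experiments in duplicate.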

[15] = test system: Hepatitis C virus isolate HC-J4; experiment: Ratio of IC50 for HCV genotype 1b HC-J4 recombinant N-terminal histidine tagged C-terminal 21 aminoacids truncated NS5B polymerase P495L mutant at thumb site 1 to HCV genotype 1b HC-J4 recombinant N-terminal histidine tagged C-terminal 21 aminoacids truncated wild type NS5B polymerase; in short: as §5
[16] = test system: Hepatitis C virus isolate HC-J4; experiment: Ratio of IC50 for HCV genotype 1b HC-J4 recombinant N-terminal histidine tagged C-terminal 21 aminoacids truncated NS5B polymerase M423T mutant at thumb site 2 to HCV genotype 1b HC-J4 recombinant N-terminal histidine tagged C-terminal 21 aminoacids truncated wild type NS5B polymerase; in short: as §5
[17] = target: RNA-directed RNA polymerase (Hepacivirus hominis, UniProt O39930, M414T); experiment: Inhibition of RNA-dependent RNA polymerase activity of HCV genotype 1b HC-J4 recombinant N-terminal histidine tagged C-terminal 21 aminoacids truncated NS5B polymerase M414T mutant at palm site 1 after 1 hr by standard primer dependent elongation assay; set-up: species or system Hepatitis C virus isolate HC-J4; in short: as §4
Hepatitis C virus [18] = experiment: Antiviral activity against HCV genotype 1b I389luc-ubi-neo/NS3-3'/5.1 replicon infected in human Huh5-2 cells assessed as inhibition of virus replication by luciferase assay; format: functional, cell-based, Hepacivirus hominis; conditions: Huh-5-2
[19] = Cytostatic activity against human Huh5-2 cells carrying HCV genotype 1b I389luc-ubi-neo/NS3-3'/5.1 replicon assessed as reduction in metabolic activity after 72 hrs by MTS assay; format: ADME, cell-based, Huh-5-2; conditions: huh-5-2, 72 h
In short: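 Replicon-bearing Huh-5-2 cells run in parallel with the antiviral read-out; CC50 is the concentration halving MTS bioreduction to formazan, taken as the antimetabolic effect on host cells; mean ± SD from at least three dose–response curves.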

[20] = Cytotoxicity against human Huh5-2 cells carrying HCV genotype 1b I389luc-ubi-neo/NS3-3'/5.1 replicon assessed as cell morphological changes after 72 hrs by microscopic analysis; format: cell-based; conditions: huh-5-2, 72 h
In short: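 Huh-5-2 replicon cells examined by microscopy for changes in cell morphology after 72 h of compound treatment.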

[21] = Selectivity index, ratio of CC50 for human Huh5-2 cells to EC50 for HCV genotype 1b I389luc-ubi-neo/NS3-3'/5.1 replicon infected in human Huh5-2 cells; set-up: species or system Huh-5-2
Hepatitis C virus [22] = experiment: Antiviral activity against HCV genotype 1b I389luc-ubi-neo/NS3-3'/5.1 replicon infected in human Huh6 cells assessed as decrease in replicon RNA content by RT-qPCR analysis; format: functional, cell-based, Hepacivirus hominis; conditions: HuH-6; in short: as §3
[23] = Cytostatic activity against human Huh-9-13 cells carrying HCV genotype 1b I389luc-ubi-neo/NS3-3'/5.1 replicon assessed as reduction in metabolic activity after 72 hrs by MTS assay; format: ADME, cell-based
In short: (§6)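 MTS assay measuring bioreduction to formazan, read as host-cell metabolism/proliferation in subgenomic genotype 1b replicon cells. It was run alongside RT-qPCR-based antiviral testing. Huh-9-13 replicon cells lack the luciferase reporter, carry different adaptive mutations and more HCV RNA than Huh-5-2. HuH6 replicon cells use a different host line from Huh-7 and have distinct adaptive mutations. CC50 is the concentration that halves MTS reduction.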

[24] = Cytostatic activity against human Huh6 cells carrying HCV genotype 1b I389luc-ubi-neo/NS3-3'/5.1 replicon assessed as reduction in metabolic activity after 72 hrs by MTS assay; format: ADME, cell-based; in short: as §6
[25] = Lipophilicity, log P of the compound by shake flask method; format: physicochemical; conditions: octanol/water
In short: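 Shake flask: compound dissolved in octanol, then 2.5 mL octanol with 2.5 mL water, sealed and agitated, 10 h to equilibrium. Each phase analysed by HPLC (C18, 50% ACN/50% H2O, 0.8 mL/min, UV).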

Sequence of RNA-directed RNA polymerase (Hepacivirus hominis, UniProt O39930, P495L) (O39930 entry or part of it P495L): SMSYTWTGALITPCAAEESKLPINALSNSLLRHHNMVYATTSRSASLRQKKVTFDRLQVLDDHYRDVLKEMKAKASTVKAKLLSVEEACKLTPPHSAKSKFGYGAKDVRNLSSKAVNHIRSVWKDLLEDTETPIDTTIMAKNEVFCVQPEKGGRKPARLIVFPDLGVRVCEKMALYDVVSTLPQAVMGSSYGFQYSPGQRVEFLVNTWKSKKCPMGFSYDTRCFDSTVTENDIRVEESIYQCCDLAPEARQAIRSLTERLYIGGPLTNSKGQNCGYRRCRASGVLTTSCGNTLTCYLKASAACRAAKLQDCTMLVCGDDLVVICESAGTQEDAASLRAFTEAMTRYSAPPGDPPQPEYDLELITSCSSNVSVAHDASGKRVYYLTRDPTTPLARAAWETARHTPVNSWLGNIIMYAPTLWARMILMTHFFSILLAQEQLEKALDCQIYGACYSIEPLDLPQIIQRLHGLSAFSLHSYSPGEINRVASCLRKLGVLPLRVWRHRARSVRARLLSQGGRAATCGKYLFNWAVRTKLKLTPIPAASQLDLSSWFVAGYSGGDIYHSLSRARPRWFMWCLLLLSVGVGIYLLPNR
Sequence of RNA-directed RNA polymerase (Hepacivirus hominis, UniProt O39930, M414T) (O39930 entry or part of it M414T): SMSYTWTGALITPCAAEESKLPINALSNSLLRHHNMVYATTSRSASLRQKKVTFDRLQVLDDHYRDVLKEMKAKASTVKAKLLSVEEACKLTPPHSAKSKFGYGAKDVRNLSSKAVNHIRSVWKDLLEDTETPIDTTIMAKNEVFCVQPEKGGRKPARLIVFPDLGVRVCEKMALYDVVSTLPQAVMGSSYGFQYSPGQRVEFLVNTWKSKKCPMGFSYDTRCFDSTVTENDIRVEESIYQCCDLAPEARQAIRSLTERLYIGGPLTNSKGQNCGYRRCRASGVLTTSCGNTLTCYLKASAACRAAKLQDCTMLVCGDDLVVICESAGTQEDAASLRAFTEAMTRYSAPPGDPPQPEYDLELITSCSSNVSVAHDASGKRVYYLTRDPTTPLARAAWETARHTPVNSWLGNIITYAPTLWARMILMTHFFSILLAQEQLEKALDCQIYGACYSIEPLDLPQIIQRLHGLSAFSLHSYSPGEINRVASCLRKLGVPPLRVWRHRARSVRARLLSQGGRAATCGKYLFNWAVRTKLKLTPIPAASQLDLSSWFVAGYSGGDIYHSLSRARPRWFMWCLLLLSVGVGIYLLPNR
Sequence of RNA-directed RNA polymerase (Hepacivirus hominis, UniProt O39930, M423T) (O39930 entry or part of it M423T): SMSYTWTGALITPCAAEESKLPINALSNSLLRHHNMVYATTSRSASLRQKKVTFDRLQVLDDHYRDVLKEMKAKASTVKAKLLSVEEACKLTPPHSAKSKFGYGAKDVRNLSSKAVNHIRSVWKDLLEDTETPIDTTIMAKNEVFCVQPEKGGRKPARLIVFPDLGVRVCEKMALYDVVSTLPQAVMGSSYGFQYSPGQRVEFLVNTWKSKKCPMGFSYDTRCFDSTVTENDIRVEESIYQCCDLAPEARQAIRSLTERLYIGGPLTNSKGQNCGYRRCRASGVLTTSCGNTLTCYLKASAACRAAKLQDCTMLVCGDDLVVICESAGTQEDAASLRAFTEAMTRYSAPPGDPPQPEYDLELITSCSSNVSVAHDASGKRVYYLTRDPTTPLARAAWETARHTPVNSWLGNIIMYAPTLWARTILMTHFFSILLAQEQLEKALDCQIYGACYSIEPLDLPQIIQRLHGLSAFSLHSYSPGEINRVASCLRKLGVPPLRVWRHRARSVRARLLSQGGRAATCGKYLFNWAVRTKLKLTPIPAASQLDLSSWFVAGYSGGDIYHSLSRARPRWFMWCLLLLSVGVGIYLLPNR

Q: For `CN1c2c(C(=O)Nc3ccc(NS(C)(=O)=O)cc3)nn(-c3cccc(Cl)c3)c2-c2ccccc2S1(=O)=O`, which Papp [1] is on record?
A: 2.3 ×10⁻⁶ cm/s

Q: And the Papp [2]?
A: 4.2 ×10⁻⁶ cm/s

Q: What about the R% [3] of the same compound?
A: 7.3%

Q: And the R% [4]?
A: 3.2%

Q: And the remaining at 1 h [5]?
A: 99.9%

Q: What about the Activity [6] of the same compound?
A: Non-toxic

Q: And the Activity [7]?
A: Toxic

Q: And the Activity [8]?
A: Toxic

Q: And the inhibition [9]?
A: > 50%

Q: And the IC50 [10]?
A: 4.3 µM

Q: What about the EC50 (Hepatitis C virus [11]) of the same compound?
A: 7.6 µM

Q: What about the IC50 [12] of the same compound?
A: 5.1 µM

Q: What about the IC50 [13] of the same compound?
A: 9.3 µM

Q: What about the Ratio IC50 [14] of the same compound?
A: 29.7

Q: And the Ratio IC50 [15]?
A: 1.2

Q: And the Ratio IC50 [16]?
A: 2.2

Q: What about the IC50 [17] of the same compound?
A: 128 µM

Q: What about the EC50 (Hepatitis C virus [18]) of the same compound?
A: 9.8 µM

Q: And the EC90 (Hepatitis C virus [18])?
A: 41 µM

Q: What about the CC50 [19] of the same compound?
A: > 179 µM

Q: And the Activity [20]?
A: Toxic

Q: What about the “Ratio CC50/EC50” value [21] of the same compound?
A: >18

Q: What about the EC50 (Hepatitis C virus [22]) of the same compound?
A: 14 µM

Q: What about the CC50 [23] of the same compound?
A: > 90 µM

Q: What about the CC50 at 72 h [24] of the same compound?
A: > 90 µM

Q: And the logP [25]?
A: 2.11
